Assay outcomes (PubChem)
The entries come from a sample that favours hits as a whole.
bCat KO growth: beta-catenin-lacking colon tumor cell growth suppression; HCT116 beta-catenin knockout viability, CellTiter-Glo, 60 h; active compounds read low; viability, % at 10 µM; 1.5% of 140,000 active;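 active means viability at or under a set limit, the compound median less 4 SD, cut at about 6% in these data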;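 further: 0% = Hyamine 1622 control at 20 µM and 100% = untreated cell control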
HUVEC inhibit: human endothelial cell proliferation inhibition; HUVEC proliferation, CellTiter-Glo luminescence, 72 h; active compounds read low; viability, % at 10 µM (by protocol); 1.1% of 86,000 active; AID 648;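 active means viability at or below 30%; inactive means viability above 30%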;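 further: 100% = median luminescence of DMSO-only cell control wells on each plate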
Lung fibro prol: blocks proliferation of human lung fibroblasts; AID 719; viability, % at 10 µM; 1.1% of 85,000 active; LL 47 human lung fibroblast viability, ATP luminescence; active compounds read low;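 active means viability at or below 50% in the single dose screen; inactive means viability above 50%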;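 further: compound exposure lasted 72 h before the ATP readout; 100% = median luminescence of untreated cell-only wells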
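Signal: luminescent ATP detection, CellTiter-Glo; assay system: LL 47 human lung fibroblasts; input: 1,150 cells/well; incubation: overnight cell rest, 72 h compound treatment at 37 °C; measure: % viability versus median cells-only luminescence; medium: IMEM growth medium with 15% fetal bovine serum; dosing: compound addition at 0.1% DMSO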
HCT116 PTEN-null: growth suppressors of cells with PTEN tumor suppressor deletion. HCT116 PTEN-null viability, CellTiter-Glo, 60 h; active compounds read low. viability, % at 10 µM. 1.2% of 140,000 active. AID 827;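 active means viability at or below a set limit, 4 SD under the median of all tested compounds, cut at about 3.7% in these data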;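 further: PTEN knockout HCT116 line with beta catenin targeted HCT116 as companion control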
H69AR inhibit: growth inhibitors of human H69AR lung tumor cells. AID 598. 6% of 85,000 active. viability, % at 10 µM. H69AR lung tumor viability, ATP luminescence, 72 h; active compounds read low;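 active means viability at or below 40%; inactive means viability above 40%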;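 further: multidrug resistant small cell line overexpressing MRP-1 efflux transporter; 100% = mean luminescence of untreated control wells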
The depositor's hits bear a star; / = not tested or not shown.

SMILES | bCat KO growth | HUVEC inhibit | Lung fibro prol | HCT116 PTEN-null | H69AR inhibit
COc1ccc(C(=O)C(CN2CCOCC2)c2ccccc2)cc1 (stereo not drawn) | 3.4* | 71.4 | 11.0* | 1.6* | 0.5*
CCOc1ccccc1-c1nc(-c2cc3ccc(C)cc3[nH]c2=O)no1 | 86.7 | 89.4 | 100.1 | 75.5 | 39.8*
COc1cc(C2C(C#N)=C(N)Oc3cc(N(C)C)ccc32)cc2c1OCO2 (stereo not drawn) | 12.9 | 53.2 | 50.7 | 17.4 | 26.6*
Cc1c(C(=O)Nc2ccc(F)cc2)oc2ccc(S(=O)(=O)N3CC(C)CC(C)C3)cc12 (stereo not drawn) | 2.1* | 51.3 | 61.3 | 9.2 | 12.2*
Cc1cc2nc(/N=C(\N)NC(=O)N3c4ccccc4Sc4ccccc43)nc(C)c2cc1C | 85.9 | / | / | 78.5 | /
Cc1nc2ccc(NC(=O)c3cccc(S(=O)(=O)N4CC(C)OC(C)C4)c3)cc2s1 (stereo not drawn) | 95.5 | 92.7 | 93.5 | 91.7 | 41.6
N#CC1=C(N)C(C#N)(C#N)C(c2ccncc2)C2CN(C(=O)OCc3ccccc3)CC=C12 (stereo not drawn) | 81.2 | 66.6 | 80.2 | 82.1 | 7.7*
O=C(c1coc2ccccc2c1=O)N1CCN(c2cccc(C(F)(F)F)c2)CC1 | 95.5 | 83.6 | 103.4 | 95.2 | 96.5
c1ccc(CNc2ncnc3c2cnn3Cc2ccccc2)cc1 | 42.0 | 55.6 | 54.4 | 37.4 | 26.2*
CCOc1cc(C)c(Cl)cc1S(=O)(=O)n1cnc2ccccc21 | 98.4 | 76.5 | 97.1 | 87.7 | 38.5*
CCSc1nnc(NC(=O)CCc2ccc(OC)cc2)s1 | 92.5 | / | / | 101.4 | /
O=c1c2ccccc2nnn1CSc1nc2cc(Cl)ccc2c(=O)n1Cc1ccco1 | / | 54.6 | 61.1 | / | 27.9*
COC(=O)c1ccc(/C=C/C(=O)c2cccc(OC)c2)cc1 | 2.1* | / | / | 1.9* | /
CC(C)(C)NC(=O)CCN(/N=C/c1ccc([N+](=O)[O-])o1)C1=NS(=O)(=O)c2ccccc21 | 60.3 | / | / | 59.7 | /
O=C(COc1ccc(/C=N/NC(=O)c2cc3ccccc3o2)cc1Cl)Nc1ccccc1 | 2.8* | / | / | 1.5* | /
O=c1oc2ccccc2cc1N1CCOCC1 | 93.6 | / | / | 102.7 | /
Cn1c(=O)c2c(SCC(=O)N3CCCc4ccccc43)nc(CC(C)(C)C)nc2n(C)c1=O | 4.8* | 88.5 | 80.1 | 4.4 | 29.7*
O=C(COC(=O)c1cccs1)Nc1ccc(S(=O)(=O)N2CCOCC2)cc1 | 95.8 | / | / | 107.5 | /
CC(C)Cn1c(N)c(C(=O)NCC2CCCO2)c2nc3ccccc3nc21 (stereo not drawn) | 70.0 | 74.0 | 80.3 | 62.5 | 36.0*
CCN(CC)c1ccc(/C=C2/C(=O)c3ccc(C(=O)O)cc3C2=O)cc1 | 93.3 | / | / | 102.3 | /
Cc1ccnc(Sc2ccc([N+](=O)[O-])cc2[N+](=O)[O-])n1 | 5.2* | / | / | 6.2 | /
O=c1c2ccccc2sn1-c1ccc(S(=O)(=O)N2CCCC2)cc1 | 81.1 | / | / | 85.3 | /
CCOC(=O)c1snc(C(=O)NC2CCCCC2)c1N | 101.0 | 110.3 | 101.1 | 95.4 | 97.9
Cc1ccc(C(=O)c2oc3ccccc3c2NC(=O)c2cc(-c3ccccc3O)n[nH]2)cc1 | 34.7 | / | / | 42.5 | /
COc1ccccc1-c1cc(C(F)(F)F)nc(S(=O)(=O)CCCC(=O)O)n1 | 72.7 | 95.5 | 90.9 | 80.3 | 52.1
SMILES | bCat KO growth | HUVEC inhibit | Lung fibro prol | HCT116 PTEN-null | H69AR inhibit
COc1ccc(C(=O)O/N=C(\N)Cc2ccc(Cl)cc2)cc1OC | 0.9* | / | / | 2.4* | /
O=C(CSc1nc2ccccc2c(=O)n1CC1CCCO1)NCC1CCCO1 (stereo not drawn) | 98.7 | 101.7 | 109.0 | 94.8 | 95.3
COC(=O)C(C)(C)ONC(=O)Nc1ccc(C)cc1 | 94.4 | / | / | 101.1 | /
N=c1c2c(-c3ccccc3)c(-c3ccccc3)n(Cc3ccccc3)c2ncn1CCO | 1.2* | 3.3* | 21.9* | 1.6* | 1.9*
COc1cc(CNc2ccccc2SC)ccc1O | 74.5 | 88.1 | / | 94.6 | 26.9*
COc1cc2c(cc1NC(=O)c1cc(-c3ccccn3)nc3ccccc13)oc1ccccc12 | 6.1* | / | / | 4.8 | /
CCCN1C/C(=C/c2cccc([N+](=O)[O-])c2)C(=O)/C(=C/c2cccc([N+](=O)[O-])c2)C1 | 2.6* | / | / | 2.0* | /
N#C/C(=C(/O)COC(=O)CCc1ccc(S(=O)(=O)N2CCOCC2)cc1)c1nc2ccccc2[nH]1 | 5.7* | 75.6 | 90.3 | 4.2 | 41.2
Cc1cc(C(=O)Nc2nc3ccc(S(C)(=O)=O)cc3s2)c(C)o1 | 80.2 | 94.4 | 45.9* | 87.5 | 51.3
CC(Oc1ccc2ccc(=O)oc2c1)C(=O)c1ccccc1 (stereo not drawn) | 95.3 | / | / | 100.8 | /
N#CC(c1ccc(Cl)cc1)c1ccc2c(C(F)(F)F)cc(C(F)(F)F)nc2n1 (stereo not drawn) | 0.9* | 27.2* | 18.5* | 0.8* | 4.6*
COc1ccc(OC)c(C2=Nn3c(nnc3-c3ccco3)SC2)c1 | 84.9 | 77.7 | 82.9 | 93.1 | 54.0
CCn1cc(C2=NC(c3ccccc3)CO2)c2ccccc21 (stereo not drawn) | 91.5 | 71.0 | 87.2 | 89.7 | 31.9*
C=C1C(O)C[C@H]2C(=C)CCC3[C@H](OC(=O)[C@]3(O)CO)[C@@H]12 (stereo partly drawn) | 0.7* | / | / | 0.5* | /
Cc1ccc2oc(=O)c3cnn(CC(=O)Nc4ccccc4N4CCN(C)CC4)c3c2c1 | 19.2 | 2.1* | 47.2* | 12.0 | 62.4
O=Cc1ccc2noc(-c3ccc(Cl)cc3)c2c1 | 31.3 | 80.5 | 104.9 | 23.1 | 38.5*
CCC(C)c1ccc(NC(=O)C/C(C)=N/NC(=O)c2cnccn2)cc1 (stereo not drawn) | 88.7 | / | / | 89.2 | /
COc1cccc(/C=N/NC(=O)c2c(-c3ccccc3)noc2C)c1O | 5.8* | / | / | 6.8 | /
CCOC(=O)c1c(-c2ccccc2)csc1NC(=O)c1cc(S(=O)(=O)N2CCOCC2)ccc1C | 87.7 | / | / | 78.8 | /
CCOC(=O)c1cccc2c(=O)c(C(=O)c3ccc(Cl)cc3)c(C(=O)OC)[nH]c12 | 101.9 | / | / | 101.6 | /
O=S(=O)(/C(=C/c1ccc(C(F)(F)F)cc1)c1nc2ccccc2[nH]1)c1ccccc1 | 1.5* | / | / | 1.6* | /
Cc1ccc(S(=O)(=O)NCCC(=O)NCc2ccco2)cc1 | 83.0 | / | / | 94.0 | /
CN1CCN(S(=O)(=O)c2ccc(Sc3nnnn3-c3ccccc3)c([N+](=O)[O-])c2)CC1 | 5.4* | / | / | 3.2* | /
Cc1c(C(=O)Nc2nccs2)sc2nc(-c3cccs3)cc(C(F)(F)F)c12 | 1.8* | 44.5 | 67.9 | 2.2* | 36.0*
Cc1ccc(NC(=O)CSc2nnc(Cn3c(=O)sc4ccccc43)n2C)cc1 | 92.2 | 88.5 | 91.6 | 95.1 | 90.7
SMILES | bCat KO growth | HUVEC inhibit | Lung fibro prol | HCT116 PTEN-null | H69AR inhibit
O=C(CN1C(=O)c2ccccc2C1=O)N1CCN(C2c3ccccc3-c3ccccc32)CC1 | 92.0 | / | / | 92.6 | /
Cc1ccccc1NCc1ccc(O)c2ncccc12 | 12.0 | 84.3 | 93.0 | 11.0 | 71.5
O=C(Nc1cccc2cccnc12)c1ccc(Br)o1 | 82.7 | 71.0 | 89.8 | 87.2 | 37.2*
CCOc1ccc(-n2nnnc2-c2nc3ccccc3s2)cc1 | 3.3* | / | / | 3.1* | /
O=C(Nc1cnc2ccccc2c1)c1cccnc1 | 100.6 | 105.7 | 102.0 | 103.1 | 7.7*
CCN(CC)c1ccc(NC(=O)c2cc(OC)cc(OC)c2)c(C)c1 | 11.6 | 33.2 | 55.7 | 12.3 | 24.7*
Cc1cc(NC(=O)c2ccc(S(=O)(=O)N3CCCC3)cc2)nc2c1c(=O)oc1ccccc12 | 40.0 | 69.0 | 71.6 | 61.5 | 18.4*
